This note sets out measurements from ChEMBL document CHEMBL4428108, “Carbohydrate-based peptidomimetics targeting neuropilin-1: Synthesis, molecular docking study and in vitro biological activities” (Bioorg Med Chem, 2016).

Calls of active or inactive are those of the source. No cut-off for these calls is given here. Peptide text beside a SMILES is read from it.

In test [1] the target is T1, Neuropilin-1 (Homo sapiens, UniProt O14786). Kind of test: Binding affinity to NRP1 in HUVEC assessed as ratio of phosphorylated ERK to total ERK at 50 uM by Western blot analysis. The test is classed as cell-based. The method, boiled down:
(§1)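 HUVECs exposed to 50 µM compound; tuftsin as reference. Lysate protein (40 µg) resolved by SDS-PAGE and blotted to PVDF. Probed overnight at 4 °C for pAKT (Ser473), total AKT, pERK1/2 (Thr202/Tyr204) and total ERK1/2. ECL detection and densitometry. Phospho/total band ratio normalized to non-treated cells.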
On the technique in general: In western blotting, separated proteins are transferred to a membrane and probed.

Test [2] concerns the target T1, Neuropilin-1. Put plainly: Inhibition of biotinylated VEGF-A165 binding to recombinant NRP1 (unknown origin) measured after 2 hrs by competition binding assay. The method, boiled down:
(§2)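 Competition ELISA. Wells coated overnight at room temperature with recombinant chimeric NRP-1 or KDR in PBS, then blocked with 0.5% BSA/PBS for 1 h at 37 °C. Biotinylated VEGF-A165 (5 ng/mL, heparin-containing blocking buffer) incubated 2 h at room temperature with or without compound; unlabelled VEGF-A165 as positive control. Bound tracer detected with streptavidin-HRP, read at 450 nm. Three independent experiments, triplicates.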

Test [3] concerns the target T1, Neuropilin-1. Kind of test: Binding affinity to NRP1 in HUVEC assessed as increase in AKT phosphorylation at 50 uM by Western blot analysis. The test is classed as cell-based. The gist of the method: as §1
Test [4] has as its target T1, Neuropilin-1. Kind of test: Inhibition of biotinylated VEGF-A165 binding to recombinant NRP1 (unknown origin) at 100 uM measured after 2 hrs by competition binding assay relative to VEGF-A165. The gist of the method: as §2

T1 sequence (O14786 whole entry): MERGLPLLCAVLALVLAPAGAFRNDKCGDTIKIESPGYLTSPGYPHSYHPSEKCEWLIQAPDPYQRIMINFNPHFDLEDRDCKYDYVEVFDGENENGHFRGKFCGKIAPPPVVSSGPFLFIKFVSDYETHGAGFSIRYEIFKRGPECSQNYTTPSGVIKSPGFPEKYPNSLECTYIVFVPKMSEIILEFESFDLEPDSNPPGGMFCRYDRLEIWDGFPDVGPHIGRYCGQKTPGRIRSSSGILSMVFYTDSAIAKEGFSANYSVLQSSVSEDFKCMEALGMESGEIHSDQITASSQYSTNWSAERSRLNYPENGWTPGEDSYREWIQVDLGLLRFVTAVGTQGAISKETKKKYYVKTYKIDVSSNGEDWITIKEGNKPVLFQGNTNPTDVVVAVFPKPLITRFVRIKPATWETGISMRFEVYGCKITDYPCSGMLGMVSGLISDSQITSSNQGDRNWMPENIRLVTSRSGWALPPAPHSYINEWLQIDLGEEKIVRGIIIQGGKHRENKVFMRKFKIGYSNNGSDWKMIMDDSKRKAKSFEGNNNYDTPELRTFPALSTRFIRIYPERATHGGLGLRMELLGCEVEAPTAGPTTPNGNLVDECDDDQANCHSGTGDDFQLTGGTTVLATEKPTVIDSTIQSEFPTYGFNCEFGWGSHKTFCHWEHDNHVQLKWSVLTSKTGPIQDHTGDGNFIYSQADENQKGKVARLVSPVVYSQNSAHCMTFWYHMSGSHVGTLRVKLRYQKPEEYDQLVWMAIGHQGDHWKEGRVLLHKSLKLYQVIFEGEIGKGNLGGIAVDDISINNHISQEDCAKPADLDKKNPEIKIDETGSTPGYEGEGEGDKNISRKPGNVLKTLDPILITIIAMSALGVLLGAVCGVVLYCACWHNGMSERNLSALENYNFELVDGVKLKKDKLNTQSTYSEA

Broadly, the IC50 is the concentration needed to halve the response being measured. As for `C[C@@H](O)[C@H](N)C(=O)N[C@@H](CCCCN)C(=O)N1CCC[C@H]1C(=O)N[C@@H](CCCNC(=N)N)C(=O)O` (H-TKPR-OH), the Ratio at Neuropilin-1 [1] turned out to be 0.88. The IC50 on Neuropilin-1 [2] was found to be 25 µM. In addition, the outcome at Neuropilin-1 [3] was Active. The inhibition is the relative decrease from the control value, in per cent. `CC1(C)O[C@@H]2[C@H](O1)[C@H](CN(CCCCCNC(=N)N)C(=N)N)O[C@@H]2CC(=O)NCCc1c[nH]c2ccccc12`: the IC50 on Neuropilin-1 [2] was 120 µM. Besides, the inhibition on Neuropilin-1 [4] was 52%. As to `CC1(C)O[C@@H]2[C@H](O1)[C@H](CN(CCCNC(=N)N)C(=N)N)O[C@@H]2CC(=O)NCCc1c[nH]c2ccccc12`, on Neuropilin-1 [4], the inhibition was 5%. As for `CC1(C)O[C@@H]2[C@H](O1)[C@H](Cn1cc(CCNC(=N)N)nn1)O[C@@H]2CC(=O)NCCc1c[nH]c2ccccc12`, the inhibition at Neuropilin-1 [4] worked out at 5%.

Consider `CC1(C)O[C@@H]2[C@H](O1)[C@H](CN(CCCCNC(=N)N)C(=N)N)O[C@@H]2CC(=O)NCCc1c[nH]c2ccccc12`, for which the inhibition on Neuropilin-1 [4] worked out at 39%. On the same count and under the same terms, with `CC1(C)O[C@@H]2[C@H](O1)[C@H](Cn1cc(CCCNC(=N)N)nn1)O[C@@H]2CC(=O)NCCc1c[nH]c2ccccc12` the figure was 18%. On the same count and under the same terms, the value for `N=C(N)NCCc1cn(C[C@@H]2O[C@H](CC(=O)NCCc3c[nH]c4ccccc34)[C@H](O)[C@@H]2O)nn1` was 37%; that for `N=C(N)NCCCc1cn(C[C@@H]2O[C@H](CC(=O)NCCc3c[nH]c4ccccc34)[C@H](O)[C@@H]2O)nn1` was 4%; that for `CC1(C)O[C@@H]2[C@H](O1)[C@@H](CN(CCNC(=N)N)C(=N)N)O[C@@H]2CC(=O)NCCc1c[nH]c2ccccc12` was 26%.
